Published values pooled from the literature.
Each line is one published result; the experiments were not run side by side.
Observed: cell growth or viability

SMILES | cell line | technique | time | IC50
C/C(=N\CCNCCNCC/N=C(\C)c1c(O)c2ccccc2oc1=O)c1c(O)c2ccccc2oc1=O | BEAS-2B | MTT | 48 h | 4.11 µM
CCOC(=O)c1c(C)nc2ccc(-c3ccc(OCc4ccccc4)c(F)c3)cc2c1O | MDA-MB-468 | MTT | 48 h | 2 µM
Nc1nc2cc(CC[C@H]3C[C@@H](n4ccc5c(N)ncnc54)[C@H](O)[C@@H]3O)ccc2cc1Br | MDA-MB-435S | CCK-8 | 72 h | > 100 µM
c1ccc(-c2noc(-c3nn(Cc4ccncc4)c4ccccc34)n2)cc1 | human Fibroblast |  | 48 h | 51.4 µM
CN1CCC(NC2CCc3[nH]c4c(C(N)=O)ccc(-c5ccccc5Cl)c4c3C2)CC1 (stereo not drawn) | SGC-7901 |  | 96 h | 0.0172 µM
COc1cc(Cn2nc(-c3ccc(CO)o3)c3ccccc32)ccn1 | RBE | ATP luminescence |  | 0.38 µM
CNC(=O)c1cc(Oc2ccc(NC(=O)Nc3ccc(Cl)c(C(F)(F)F)c3)cc2)ccn1 | BEAS-2B | MTT | 24 h | 15.8 µM
Cc1sc2c(c1C)C(c1ccc(Cl)cc1)=N[C@@H](CC(=O)NCCCCNC(=O)COc1cccc3c1C(=O)N(C1CCC(=O)NC1=O)C3=O)c1nnc(C)n1-2 (stereo partly drawn) | KATO III | CCK-8 | 72 h | > 10 µM
Clc1ccc(Cn2nc(-c3nc(-c4ccccc4)no3)c3ccccc32)c(Cl)c1 | human Fibroblast |  | 48 h | 164 µM
CC(O)c1ccc(-c2nn(Cc3ccccc3)c3ccccc23)o1 (stereo not drawn) | RBE | ATP luminescence |  | 6.92 µM
Cc1ccc(CNC(=S)N/N=C/c2ccc(N3CCC(O)CC3)cc2)cc1 | BEAS-2B | MTT | 24 h | 15.9 µM
Cc1noc(-c2nn(Cc3ccc(Cl)cc3Cl)c3ccccc23)n1 | human Fibroblast |  | 48 h | 148 µM
NCc1ccc(-c2nn(Cc3ccccc3)c3ccccc23)o1 | RBE | ATP luminescence |  | 2.4 µM
COc1cc(C2C3=C(COC3=O)N(CCO)c3cc4c(cc32)CCC4)cc(OC)c1OC (stereo not drawn) | MDA-MB-468 | ATP luminescence | 48 h | 0.1 µM
OCc1ccc(-c2nn(Cc3ccccn3)c3ccccc23)o1 | RBE | ATP luminescence |  | 0.302 µM
Cc1nc2ccc(-c3ccc(F)cc3F)cc2c(O)c1C(=O)O | MDA-MB-468 | MTT | 48 h | ≥ 100 µM
Cc1nnc(-c2nn(Cc3ccc(Cl)cc3Cl)c3ccccc23)o1 | human Fibroblast |  | 48 h | 97.5 µM
C/C(=N\N=C(/C)c1c(O)c2ccccc2oc1=O)c1c(O)c2ccccc2oc1=O | BEAS-2B | MTT | 48 h | 29.6 µM

SMILES | cell line | technique | time | IC50
Cc1nc2ccc(-c3cccc(F)c3)cc2c(O)c1C(=O)O | MDA-MB-468 | MTT | 48 h | ≥ 100 µM
OCn1ccnc1 | BEAS-2B | MTT | 24 h | > 800 µM
CCOC(=O)c1c(C)nc2ccc(-c3ccc(F)c(F)c3)cc2c1O | MDA-MB-468 | MTT | 48 h | 4 µM
COc1cccc2c1C(=O)c1c(O)c3c(c(O)c1C2=O)C[C@@](O)(C(=O)CO)C[C@@H]3O[C@H]1C[C@H](N)[C@H](O)[C@H](C)O1 | SGC-7901 |  | 96 h | 0.256 µM
Fc1ccc2c(-c3nnc(Cc4ccccc4)[nH]3)nn(Cc3ccc(Cl)cc3Cl)c2c1 | human Fibroblast |  | 48 h | 584 µM
Cc1cnc(Cn2nc(-c3ccc(CO)o3)c3ccccc32)s1 | RBE | ATP luminescence |  | 1.05 µM
OC1CCN(c2ccc(/C=N/NC(=S)Nc3ccc(F)cc3)cc2)CC1 | BEAS-2B | MTT | 24 h | 29.1 µM
C/C(=N\C1CCCCC1/N=C(\C)c1c(O)c2ccccc2oc1=O)c1c(O)c2ccccc2oc1=O (stereo not drawn) | BEAS-2B | MTT | 48 h | 5.46 µM
Cc1nc2ccc(-c3ccc(F)c(F)c3)cc2c(O)c1C(=O)O | MDA-MB-468 | MTT | 48 h | ≥ 100 µM
OC1CCN(c2ccc(/C=N/NC(=S)Nc3ccc(Br)cc3)cc2)CC1 | BEAS-2B | MTT | 24 h | 19.8 µM
OCc1ccc(-c2nn(Cc3ccccc3)c3ncccc23)o1 | RBE | ATP luminescence |  | 15.5 µM
COc1ccc(NC(=S)N/N=C/c2ccc(N3CCC(O)CC3)cc2)cc1 | BEAS-2B | MTT | 24 h | 17.5 µM
COc1ccc2c(-c3nc(-c4ccccc4)no3)nn(Cc3ccncc3)c2c1 | human Fibroblast |  | 48 h | 123 µM
OCc1ccc(N2CCc3cccc(F)c3C2)cc1Cl | RBE | ATP luminescence |  | < 0.2 µM
Fc1ccc2c(-c3nnc(Cc4ccccc4)s3)nn(Cc3ccccc3)c2c1 | human Fibroblast |  | 48 h | 605 µM
CC1c2ccccc2CCN1c1ccc(CO)c(Cl)c1 (stereo not drawn) | RBE | ATP luminescence |  | < 0.2 µM
CC(=O)ON=C1C=CC(=C(C#N)c2ccccc2)C=C1 | human Fibroblast | MTT | 24 h | 25.9 µg/mL
O=C(O)c1nn(Cc2ccc(Cl)cc2Cl)c2ccccc12 | human Fibroblast |  | 48 h | 259 µM
